Assay results from ChEMBL document CHEMBL2150994, “Design, synthesis, and pharmacological evaluation of glutamate carboxypeptidase II (GCPII) inhibitors based on thioalkylbenzoic acid scaffolds” (J Med Chem, 2012).
Each block holds one compound with its values, some of them ahead of it. Calls of active or inactive are those of the source. The calls are words filed in the database; no cut-off is given here.

Key:
[1] = biological target: Glutamate carboxypeptidase 2 (Homo sapiens, UniProt Q04609); experiment: Inhibition of human recombinant GCP2 using N-acetyl-L-aspartyl-[3H]-L-glutamate as substrate by microplate assay
Sequence of Glutamate carboxypeptidase 2 (Q04609 whole entry): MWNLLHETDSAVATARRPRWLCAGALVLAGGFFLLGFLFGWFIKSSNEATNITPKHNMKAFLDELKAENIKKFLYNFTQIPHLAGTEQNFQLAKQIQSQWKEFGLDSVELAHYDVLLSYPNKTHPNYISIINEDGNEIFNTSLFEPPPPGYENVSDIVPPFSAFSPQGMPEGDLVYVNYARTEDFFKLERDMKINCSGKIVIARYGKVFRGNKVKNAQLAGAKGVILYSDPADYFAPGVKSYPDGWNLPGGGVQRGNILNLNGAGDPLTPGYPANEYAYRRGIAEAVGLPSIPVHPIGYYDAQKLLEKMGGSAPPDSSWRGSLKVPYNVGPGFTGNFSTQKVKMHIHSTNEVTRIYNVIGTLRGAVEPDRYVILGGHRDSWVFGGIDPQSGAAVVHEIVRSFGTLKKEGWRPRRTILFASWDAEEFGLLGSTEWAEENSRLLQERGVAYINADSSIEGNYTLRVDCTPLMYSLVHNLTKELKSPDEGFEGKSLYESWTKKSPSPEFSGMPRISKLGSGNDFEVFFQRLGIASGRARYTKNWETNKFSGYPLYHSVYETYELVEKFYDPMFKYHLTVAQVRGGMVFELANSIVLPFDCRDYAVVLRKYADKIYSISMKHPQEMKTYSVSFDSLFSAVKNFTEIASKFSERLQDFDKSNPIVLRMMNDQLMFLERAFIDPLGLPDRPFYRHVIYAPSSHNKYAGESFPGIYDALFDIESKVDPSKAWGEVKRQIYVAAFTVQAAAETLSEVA
In short: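 Radiometric enzyme assay using purified human recombinant GCPII with N-acetyl-L-aspartyl-[3H]-L-glutamate as substrate. IC50 was determined.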

[2] = AUC (0 to infinity) in fasted rat at 10 mg/kg, po; type: ADME, organism-based; design: time infinity, dose 10 mg/kg, route oral; settings: plasma
In short: (§1)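 Fasted rats dosed at 10 mg/kg intravenously (n = 4) or orally (n = 9). Plasma was sampled and the pharmacokinetic parameters Cmax, Tmax, AUCinf, CL/F, terminal t1/2 and oral bioavailability F were derived. Values are given as mean ± deviation for each route.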

[3] = test system: Salmonella typhimurium; experiment: Mutagenic activity in Salmonella typhimurium TA100 by Ames test in presence of S9 fraction; type: toxicity, organism-based; settings: salmonella enterica subsp. enterica serovar typhimurium
[4] = Inhibition of NMDA receptor glycine binding site at 10 uM
In short: (§2)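 Outsourced receptor binding and enzyme panel, covering NMDA receptor (agonist, glycine, phencyclidine and polyamine sites), AMPA, kainate, strychnine-sensitive glycine receptor and kidney-type glutaminase. Percent inhibition was measured at 10 μM, with glutaminase tested up to 100 μM.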

[5] = test system: Salmonella typhimurium; experiment: Mutagenic activity in Salmonella typhimurium TA1535 by Ames test in absence of S9 fraction; type: toxicity, organism-based; settings: salmonella enterica subsp. enterica serovar typhimurium
[6] = test system: Liver; experiment: Metabolic stability in dog liver microsomes after 2 hrs; type: ADME, Canis lupus familiaris, Microsome
In short: (§3)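 Compound was incubated with liver microsomes from mouse, rat, dog, monkey and human for 2 h. Metabolism was assessed by detection of compound turnover.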

[7] = Inhibition of NMDA receptor phencyclidine binding site at 10 uM; in short: as §2
[8] = Cmax in fasted rat at 10 mg/kg, po; type: ADME, organism-based; design: dose 10 mg/kg, route oral; settings: in vivo; in short: as §1
[9] = test system: Liver; experiment: Metabolic stability in mouse liver microsomes after 2 hrs; type: ADME, Microsome; in short: as §3
[10] = test system: Salmonella typhimurium; experiment: Mutagenic activity in Salmonella typhimurium TA98 by Ames test in absence of S9 fraction; type: toxicity, organism-based; settings: salmonella enterica subsp. enterica serovar typhimurium
[11] = Terminal half life in fasted rat at 10 mg/kg, po; type: ADME, organism-based; design: dose 10 mg/kg, route oral; settings: in vivo, read-out: beta t1/2 (converted); in short: as §1
[12] = Tmax in fasted rat at 10 mg/kg, po; type: ADME, organism-based; design: dose 10 mg/kg, route oral; settings: in vivo; in short: as §1
[13] = biological target: Voltage-gated inwardly rectifying potassium channel KCNH2 (Homo sapiens, UniProt Q12809); experiment: Inhibition of human ERG upto 100 uM
Sequence of Voltage-gated inwardly rectifying potassium channel KCNH2 (Q12809 whole entry): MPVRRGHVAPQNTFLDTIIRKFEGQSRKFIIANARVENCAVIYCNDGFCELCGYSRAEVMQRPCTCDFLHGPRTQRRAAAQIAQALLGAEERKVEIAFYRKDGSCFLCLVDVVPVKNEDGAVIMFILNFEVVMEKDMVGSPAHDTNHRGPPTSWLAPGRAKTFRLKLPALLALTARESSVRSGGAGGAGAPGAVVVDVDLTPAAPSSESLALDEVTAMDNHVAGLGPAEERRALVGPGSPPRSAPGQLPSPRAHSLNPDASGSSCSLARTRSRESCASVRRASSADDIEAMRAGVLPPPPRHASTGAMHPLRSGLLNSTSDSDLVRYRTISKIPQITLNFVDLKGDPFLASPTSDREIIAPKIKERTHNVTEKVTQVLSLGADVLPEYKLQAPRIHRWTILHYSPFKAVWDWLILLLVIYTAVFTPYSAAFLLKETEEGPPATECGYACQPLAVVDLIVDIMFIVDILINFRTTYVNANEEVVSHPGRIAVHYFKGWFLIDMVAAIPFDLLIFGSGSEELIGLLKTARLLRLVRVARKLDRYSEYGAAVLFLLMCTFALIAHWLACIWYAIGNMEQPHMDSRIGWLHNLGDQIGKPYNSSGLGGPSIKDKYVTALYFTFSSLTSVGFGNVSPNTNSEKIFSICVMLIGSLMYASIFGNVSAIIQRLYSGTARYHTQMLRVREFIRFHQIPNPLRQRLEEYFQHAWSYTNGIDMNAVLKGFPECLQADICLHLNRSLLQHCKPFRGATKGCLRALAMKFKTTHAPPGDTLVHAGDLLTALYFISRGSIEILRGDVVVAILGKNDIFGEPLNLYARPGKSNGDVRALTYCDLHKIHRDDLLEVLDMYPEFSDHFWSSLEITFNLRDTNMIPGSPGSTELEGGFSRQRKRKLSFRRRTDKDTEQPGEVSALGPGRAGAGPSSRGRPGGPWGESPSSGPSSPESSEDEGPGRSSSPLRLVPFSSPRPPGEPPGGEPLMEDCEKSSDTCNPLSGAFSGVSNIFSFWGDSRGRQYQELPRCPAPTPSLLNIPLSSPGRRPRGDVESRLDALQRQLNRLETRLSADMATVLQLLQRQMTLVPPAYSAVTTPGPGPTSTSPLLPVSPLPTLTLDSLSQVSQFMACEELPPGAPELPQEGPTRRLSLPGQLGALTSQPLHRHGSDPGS
In short: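 hERG channel assay run by an external contractor, with compound tested at concentrations up to 100 μM.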

[14] = Oral bioavailability in fasted rat at 10 mg/kg; type: ADME, organism-based; settings: in vivo; in short: as §1
[15] = test system: Salmonella typhimurium; experiment: Mutagenic activity in Salmonella typhimurium TA98 by Ames test in presence of S9 fraction; type: toxicity, organism-based; settings: salmonella enterica subsp. enterica serovar typhimurium
[16] = biological target: T1, Glutaminase kidney isoform, mitochondrial (Homo sapiens) (UniProt O94925); experiment: Inhibition of glutaminase kidney isoform at 100 uM
T1 sequence (whole entry): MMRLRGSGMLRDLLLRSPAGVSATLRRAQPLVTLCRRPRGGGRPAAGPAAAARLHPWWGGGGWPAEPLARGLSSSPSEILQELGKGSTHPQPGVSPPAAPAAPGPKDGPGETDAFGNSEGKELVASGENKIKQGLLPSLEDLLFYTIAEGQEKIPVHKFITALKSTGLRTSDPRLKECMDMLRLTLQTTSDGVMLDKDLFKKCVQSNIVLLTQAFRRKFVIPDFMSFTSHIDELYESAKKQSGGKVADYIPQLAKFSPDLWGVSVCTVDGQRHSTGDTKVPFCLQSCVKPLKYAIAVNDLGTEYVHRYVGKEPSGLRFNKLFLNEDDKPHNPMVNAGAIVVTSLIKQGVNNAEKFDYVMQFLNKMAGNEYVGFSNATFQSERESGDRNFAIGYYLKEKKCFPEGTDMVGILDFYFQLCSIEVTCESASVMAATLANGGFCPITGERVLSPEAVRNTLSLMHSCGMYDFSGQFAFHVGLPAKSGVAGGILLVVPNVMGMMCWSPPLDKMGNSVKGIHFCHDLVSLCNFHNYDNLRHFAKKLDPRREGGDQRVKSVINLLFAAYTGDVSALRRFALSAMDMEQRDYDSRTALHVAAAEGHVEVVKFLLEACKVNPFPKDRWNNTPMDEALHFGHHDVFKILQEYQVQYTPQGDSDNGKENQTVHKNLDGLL

[17] = test system: Salmonella typhimurium; experiment: Mutagenic activity in Salmonella typhimurium TA100 by Ames test in absence of S9 fraction; type: toxicity, organism-based; settings: salmonella enterica subsp. enterica serovar typhimurium
[18] = Inhibition of kainate receptor at 10 uM; in short: as §2
[19] = Inhibition of strychnine-sensitive glycine receptor at 10 uM; in short: as §2
[20] = Metabolic stability in monkey liver microsomes after 2 hrs; type: ADME, Macaca mulatta, Microsome; settings: rhesus monkey; in short: as §3
[21] = test system: Liver microsomes; experiment: Metabolic stability in rat liver microsomes after 2 hrs; type: ADME, Microsome; in short: as §3
[22] = test system: Salmonella typhimurium; experiment: Mutagenic activity in Salmonella typhimurium TA1537 by Ames test in presence of S9 fraction; type: toxicity, organism-based; settings: salmonella enterica subsp. enterica serovar typhimurium
[23] = Apparent oral clearance in fasted rat at 10 mg/kg, iv; type: ADME, organism-based; design: dose 10 mg/kg, route oral; settings: in vivo; in short: as §1
[24] = test system: Rattus norvegicus; experiment: Antinociceptive activity in rat chronic constriction injury neuropathic pain model assessed as reduction of thermal hyperalgesia at 0.1 mg/kg/day measured on day 8 and 12 relative to vehicle-treated control; type: functional, organism-based
In short: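 Rat chronic constriction injury model of neuropathic pain, after Bennett. Dosing was oral at 0.1 mg kg-1 day-1 against vehicle-treated controls. Read-out was thermal hyperalgesia on days 8 and 12, with significance at p < 0.05.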

[25] = test system: Liver microsomes; experiment: Metabolic stability in human liver microsomes after 2 hrs; type: ADME, Microsome; in short: as §3
[26] = Terminal half life in fasted rat at 10 mg/kg, iv; type: ADME, organism-based; design: dose 10 mg/kg, route intravenous; settings: in vivo, read-out: beta t1/2 (converted); in short: as §1
[27] = test system: Salmonella typhimurium; experiment: Mutagenic activity in Salmonella typhimurium TA1535 by Ames test in presence of S9 fraction; type: toxicity, organism-based; settings: salmonella enterica subsp. enterica serovar typhimurium
[28] = Inhibition of AMPA receptor at 10 uM; in short: as §2
[29] = Apparent oral clearance in fasted rat at 10 mg/kg; type: ADME, organism-based; design: dose 10 mg/kg, route oral; settings: in vivo; in short: as §1
[30] = Inhibition of NMDA receptor at 10 uM; in short: as §2
[31] = test system: Salmonella typhimurium; experiment: Mutagenic activity in Salmonella typhimurium TA1537 by Ames test in absence of S9 fraction; type: toxicity, organism-based; settings: salmonella enterica subsp. enterica serovar typhimurium
[32] = Inhibition of NMDA receptor polyamine binding site at 10 uM; in short: as §2
[33] = AUC (0 to infinity) in fasted rat at 10 mg/kg, iv; type: ADME, organism-based; design: time infinity, dose 10 mg/kg, route intravenous; settings: plasma; in short: as §1

SMILES: O=C(O)c1cccc(COc2ccc(CS)cc2C(=O)O)c1
IC50 [1]: 2 nM

SMILES: O=C(O)c1c(CCS)cccc1OCc1ccccc1
IC50 [1]: 200 nM

SMILES: O=C(O)c1cc(CS)ccc1-c1ccccc1
IC50 [1]: 5700 nM

SMILES: O=C(O)c1ccccc1-c1cccc(CCS)c1C(=O)O
IC50 [1]: 230 nM

SMILES: O=C(O)c1cccc(-c2ccc(CS)cc2C(=O)O)c1
IC50 [1]: 38 nM

SMILES: O=C(O)c1ccc(COc2cccc(CCS)c2C(=O)O)cc1
IC50 [1]: 200 nM

SMILES: O=C(O)c1cccc(COc2cccc(CCS)c2C(=O)O)c1
IC50 [1]: 69 nM

SMILES: O=C(O)c1ccc(-c2ccc(CS)cc2C(=O)O)cc1
IC50 [1]: 52 nM

SMILES: O=C(O)c1ccccc1COc1cccc(CCS)c1C(=O)O
IC50 [1]: 140 nM

SMILES: O=C(O)c1ccccc1CCS
IC50 [1]: 930 nM

More lines, main results first:

IC50 [1]: 1400 nM
SMILES: O=C(O)c1c(CCS)cccc1-c1ccccc1

IC50 [1]: 16 nM
SMILES: O=C(O)c1ccc(COc2ccc(CS)cc2C(=O)O)cc1

IC50 [1]: 41 nM
SMILES: O=C(O)c1ccccc1COc1ccc(CS)cc1C(=O)O

IC50 [1]: 7 nM
SMILES: O=C(O)c1ccc(-c2cccc(CCS)c2C(=O)O)cc1

IC50 [1]: 1300 nM
SMILES: O=C(O)c1cccc(CS)c1

AUC(0-inf) [2]: 1820 ng·h/mL
SMILES: O=C(O)CCC(CCCS)C(=O)O (centres undefined)

IC50 [1]: 340 nM
SMILES: O=C(O)c1ccccc1-c1ccc(CS)cc1C(=O)O

inhibition [4]: 12%
Stability [6]: Stable
inhibition [7]: inactive
Cmax [8]: 7100 ng/mL
Stability [9]: Stable
half-life [11]: 192 min
Tmax [12]: 1.1 h
bioavailability [14]: 37%
AUC(0-inf) [2]: 33800 ng·h/mL
inhibition [16]: inactive
inhibition [18]: inactive
inhibition [19]: inactive
Stability [20]: Stable
Stability [21]: Stable
CL/F [23]: 4.45 mL/min/kg
Stability [25]: Stable
half-life [26]: 216 min
inhibition [28]: inactive
CL/F [29]: 5.3 mL/min/kg
inhibition [30]: < 5%
inhibition [32]: inactive
AUC(0-inf) [33]: 90600 ng·h/mL
SMILES: O=C(O)c1cccc(-c2cccc(CCS)c2C(=O)O)c1
Activity [3]: Non-toxic
Activity [5]: Non-toxic
Activity [10]: Non-toxic
inhibition (INH) [13]: Not Active
Activity [15]: Non-toxic
Activity [17]: Non-toxic
Activity [22]: Non-toxic
Activity [24]: Active
Activity [27]: Non-toxic
Activity [31]: Non-toxic
